Results taken from ChEMBL document CHEMBL1122877, “New antihistaminic N-heterocyclic 4-piperidinamines. 1. Synthesis and antihistaminic activity of N-(4-piperidinyl)-1H-benzimidazol-2-amines” (1985).

Key:
[1] = In vivo protection from compound 48/80 induced lethality test in rats 1 hour after subcutaneous administration.; type: functional; conditions: Rattus norvegicus, sc
Method in brief: (§1)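 Male inbred Wistar rats (240-260 g), fasted overnight, held at 21 ± 1 °C and 65 ± 5% RH. Dosed sc or orally, vehicle 0.9% NaCl. Endpoint is survival at 4 h. ED50 by Finney from 5 rats per dose, at least 3 doses from a geometric series 0.0025-40 mg/kg. Estimated ED50 uses at least 2 rats per dose.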

[2] = In vivo anti-histaminic protection from 48/80 induced lethality in rats 2 hours after oral administration; type: functional; conditions: Rattus norvegicus; method in brief: as §1
Cavia porcellus [3] = assay: Protection against intravenous histamine lithality in Guinea pigs 48 hour after oral administration; type: functional; conditions: read-out: PD50
Method in brief: (§2)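 Male albino guinea pigs (280-360 g) given oral doses in 2-fold increments 3, 24 or 48 h before iv histamine dihydrochloride 1.25 mg/kg. Protection is survival at 1 h. PD50 by Finney from 4-6 animals per dose and time point, at least 3 doses from a geometric series 0.0025-5 mg/kg. Estimated PD50 uses at least 2 animals per dose.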

Cavia porcellus [4] = assay: Protection against intravenous histamine lithality in Guinea pigs 24 hour after oral administration; type: functional; conditions: for ED50: read-out: PD50; method in brief: as §2
Cavia porcellus [5] = assay: Protection against intravenous histamine lithality in Guinea pigs 3 hour after oral administration; type: functional; conditions: for ED50: read-out: PD50; method in brief: as §2
[6] = target: Histamine H1 receptor (Cavia porcellus) (UniProt P31389); assay: In vitro inhibition of histamine(H1) induced contraction of guinea pig ileum.; type: functional, tissue-based
Method in brief: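 Isolated guinea pig ileum in a bath. Cumulative histamine curves every 5 min, logarithmically increasing doses (5.4 × 10^-8, 1.6 × 10^-7, 5.4 × 10^-7 M, ...) until maximal contraction. Repeated after 5 min antagonist contact, then washout and two further curves. Highest test dose normally 0.04 mg/L. A10 = antagonist concentration giving a 10-fold rightward shift of the histamine curve.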

[7] = In vivo anti-histaminic protection from 48/80 induced lethality in rats 1 hour after subcutaneous administration.; type: functional; conditions: Rattus norvegicus, sc; method in brief: as §1
[8] = In vivo anti-histaminic protection from 48/80 induced lethality in rats 2 hour after oral administration.; type: functional; conditions: Rattus norvegicus; method in brief: as §1

Sequence of Histamine H1 receptor (Cavia porcellus) (P31389 whole entry): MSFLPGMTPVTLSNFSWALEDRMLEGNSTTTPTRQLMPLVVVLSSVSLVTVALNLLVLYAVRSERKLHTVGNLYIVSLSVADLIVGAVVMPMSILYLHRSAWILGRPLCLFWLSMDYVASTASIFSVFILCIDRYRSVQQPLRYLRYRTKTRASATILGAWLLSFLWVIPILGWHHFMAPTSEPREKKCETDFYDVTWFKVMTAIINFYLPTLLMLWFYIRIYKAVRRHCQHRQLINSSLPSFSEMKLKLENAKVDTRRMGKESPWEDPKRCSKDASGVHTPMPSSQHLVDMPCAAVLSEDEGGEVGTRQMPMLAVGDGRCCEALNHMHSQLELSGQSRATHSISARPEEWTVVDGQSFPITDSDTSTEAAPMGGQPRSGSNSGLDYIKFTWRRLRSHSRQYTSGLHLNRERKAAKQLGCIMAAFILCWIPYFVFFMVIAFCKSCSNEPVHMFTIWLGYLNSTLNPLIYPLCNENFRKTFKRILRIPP

Row | SMILES | ED50 [1] [mg/kg] | ED50 [2] [mg/kg] | further results
1 | CCCCCn1c(NC2CCN(CCc3ccccc3)CC2)nc2ccccc21 | 2.5 | – | –
2 | CCn1nnn(CCN2CCC(Nc3nc4ccccc4n3Cc3ccccc3)CC2)c1=O | 0.31 | > 2.5 | –
3 | CC(Cn1c(NC2CCN(CCc3ccccc3)CC2)nc2ccccc21)c1ccccc1 (stereo not drawn) | 2.5 | – | –
4 | C=CCN1CCC(Nc2nc3ccccc3n2Cc2ccccc2)CC1 | 0.63 | 0.63 | –
5 | c1ccc(CCN2CCC(Nc3nc4ccccc4n3CCc3ccccc3)CC2)cc1 | > 2.5 | – | –
6 | CC(c1ccc(F)cc1)n1c(NC2CCN(CCc3ccccc3)CC2)nc2ccccc21 (stereo not drawn) | 1.25 | > 2.5 | –
7 | CCOc1ccc(CCN2CCC(Nc3nc4ccccc4n3Cc3ccccc3)CC2)cc1 | 1.25 | 0.63 | –
8 | COc1ccc(CCN2CCC(Nc3nc4ccccc4n3Cc3ccccc3)CC2)cc1OC | 1.25 | > 2.5 | –
9 | CN(c1nc2ccccc2n1Cc1ccc(F)cc1)C1CCN(CCc2ccccc2)CC1 | 1.25 | 1.25 | –
10 | c1ccc(CCN2CCC(Nc3nc4ccccc4n3Cc3ccccc3)CC2)cc1 | – | 3.5 | ED50 (Cavia porcellus [3]): 0.25 mg/kg; ED50 (Cavia porcellus [4]): 0.35 mg/kg; ED50 (Cavia porcellus [5]): 0.25 mg/kg
11 | Cc1ccc(Cn2c(N(C)C3CCN(CCc4ccccc4)CC3)nc3ccccc32)cc1 | 2.5 | – | –
12 | Fc1ccc(CN2CCC(Nc3nc4ccccc4n3Cc3ccccc3)CC2)cc1 | 2.5 | – | –
13 | CCn1c(N(Cc2ccccc2)C2CCN(CCc3ccccc3)CC2)nc2ccccc21 | > 2.5 | – | –
14 | OC(COc1ccccc1)CN1CCC(Nc2nc3ccccc3n2Cc2ccccc2)CC1 (stereo not drawn) | 1.25 | 0.63 | ED50 (Cavia porcellus [3]): > 0.6 mg/kg; ED50 (Cavia porcellus [4]): 0.6 mg/kg; ED50 (Cavia porcellus [5]): 0.35 mg/kg
15 | Fc1ccccc1Cn1c(NC2CCN(CCc3ccccc3)CC2)nc2ccccc21 | 1.25 | 2.5 | –
16 | CCn1c(NC2CCN(CCc3ccccc3)CC2)nc2ccccc21 | 2.5 | – | –
17 | COc1cc(CCN2CCC(Nc3nc4ccccc4n3Cc3ccccc3)CC2)cc(OC)c1OC | 0.63 | 1.25 | –
18 | CN(C)CCOC(c1ccccc1)c1ccccc1 [DIPHENHYDRAMINE] | 4 | 37.4 | ED50 (Cavia porcellus [5]): > 2.5 mg/kg; A10 [6]: 0.66 mg/L
19 | COc1ccc(CCN2CCC(Nc3nc4ccccc4n3Cc3ccccc3)CC2)cc1 | 1.25 | 0.63 | ED50 (Cavia porcellus [3]): 0.16 mg/kg; ED50 (Cavia porcellus [4]): 0.08 mg/kg; ED50 (Cavia porcellus [5]): 0.25 mg/kg
20 | Fc1ccc(Cn2c(NC3CCN(CCc4ccccc4)CC3)nc3ccccc32)cc1 | 0.31 | 0.63 | ED50 (Cavia porcellus [3]): 0.12 mg/kg; ED50 (Cavia porcellus [4]): 0.08 mg/kg; ED50 (Cavia porcellus [5]): 0.45 mg/kg
21 | C(=C\c1ccccc1)/CN1CCC(Nc2nc3ccccc3n2Cc2ccccc2)CC1 | 1.25 | > 2.5 | –
22 | CCCCn1c(NC2CCN(CCc3ccccc3)CC2)nc2ccccc21 | 2.5 | – | –
23 | Oc1nc2ccccc2n1CCN1CCC(Nc2nc3ccccc3n2Cc2ccccc2)CC1 | 0.31 | 2.5 | ED50 (Cavia porcellus [4]): > 0.6 mg/kg; ED50 (Cavia porcellus [5]): 0.35 mg/kg
24 | CCCCn1c(N(C)C2CCN(CCc3ccccc3)CC2)nc2ccccc21 | 2.5 | – | –
25 | Brc1ccc(Cn2c(NC3CCN(CCc4ccccc4)CC3)nc3ccccc32)cc1 | 1.25 | – | –
26 | Cc1ccc(Cn2c(NC3CCN(CCc4ccccc4)CC3)nc3ccccc32)cc1 | 1.25 | 2.5 | –
27 | CN(C)CCC(c1ccc(Cl)cc1)c1ccccn1 (stereo not drawn) [CHLORPHENIRAMINE] | 0.77 | 37.4 | –

Row | SMILES | ED50 [1] [mg/kg] | ED50 [2] [mg/kg] | further results
28 | CCCCN1CCC(Nc2nc3ccccc3n2Cc2ccccc2)CC1 | – | – | ED50 [7]: 0.31 mg/kg; ED50 [8]: > 2.5 mg/kg
29 | COc1cccc(CCN2CCC(Nc3nc4ccccc4n3Cc3ccccc3)CC2)c1 | 0.63 | 0.31 | –
30 | CC(c1ccccc1)N1CCC(Nc2nc3ccccc3n2Cc2ccccc2)CC1 (stereo not drawn) | 1.25 | > 2.5 | –
31 | c1ccc(Cn2c(NC3CCN(CCc4cccs4)CC3)nc3ccccc32)cc1 | 0.63 | – | –
32 | CN1CCC(=C2c3ccccc3CCc3cccnc32)CC1 [AZATADINE] | 0.049 | 0.48 | ED50 (Cavia porcellus [3]): > 2.5 mg/kg; ED50 (Cavia porcellus [4]): 1.36 mg/kg; ED50 (Cavia porcellus [5]): 0.014 mg/kg
33 | CN(c1nc2ccccc2n1Cc1ccc(Br)cc1)C1CCN(CCc2ccccc2)CC1 | 2.5 | – | –
34 | c1ccc(CCN2CCC(Nc3nc4ccccc4n3Cc3ccccn3)CC2)cc1 | 0.16 | 2.5 | ED50 (Cavia porcellus [3]): > 0.16 mg/kg; ED50 (Cavia porcellus [4]): 0.12 mg/kg; ED50 (Cavia porcellus [5]): 0.12 mg/kg
35 | O=C(CCCN1CCC(Nc2nc3ccccc3n2Cc2ccccc2)CC1)c1ccc(F)cc1 | 2.5 | – | –
36 | Oc1nc2ccccc2n1CCCN1CCC(Nc2nc3ccccc3n2Cc2ccccc2)CC1 | 1.25 | 2.5 | ED50 (Cavia porcellus [3]): > 0.6 mg/kg; ED50 (Cavia porcellus [4]): 0.6 mg/kg; ED50 (Cavia porcellus [5]): 0.16 mg/kg
37 | c1ccc(CCCN2CCC(Nc3nc4ccccc4n3Cc3ccccc3)CC2)cc1 | 2.5 | – | ED50 (Cavia porcellus [3]): > 0.6 mg/kg; ED50 (Cavia porcellus [4]): 0.35 mg/kg; ED50 (Cavia porcellus [5]): 0.35 mg/kg
38 | c1ccc(Cn2c(NC3CCN(CC4COc5ccccc5O4)CC3)nc3ccccc32)cc1 (stereo not drawn) | 2.5 | – | –
39 | CN1CCC(Nc2nc3ccccc3n2Cc2ccccc2)CC1 | – | – | ED50 [7]: 0.31 mg/kg; ED50 [8]: > 2.5 mg/kg
40 | Fc1ccc(CCN2CCC(Nc3nc4ccccc4n3Cc3ccccc3)CC2)cc1 | 1.25 | > 2.5 | –
41 | CCCCN(c1nc2ccccc2[nH]1)C1CCN(CCc2ccccc2)CC1 | 2.5 | – | –
42 | CC(c1ccccc1)n1c(NC2CCN(CCc3ccccc3)CC2)nc2ccccc21 (stereo not drawn) | 2.5 | – | –
43 | c1ccc(Cn2c(NC3CCN(C4CCCCC4)CC3)nc3ccccc32)cc1 | – | – | ED50 [7]: 0.63 mg/kg; ED50 [8]: > 2.5 mg/kg
44 | Cc1cccc(CCN2CCC(Nc3nc4ccccc4n3Cc3ccccc3)CC2)c1 | 1.25 | 2.5 | –
45 | CN1CCC(Nc2nc3ccccc3n2C)CC1 | > 2.5 | – | –
46 | COc1ccccc1CCN1CCC(Nc2nc3ccccc3n2Cc2ccccc2)CC1 | 0.63 | 1.25 | –
47 | O=c1[nH]c2ccccc2n1CCCN1CCN(C(c2ccccc2)c2ccccc2)CC1 [OXATOMIDE] | – | – | PD 50 (Cavia porcellus [4]): >5 mg/kg; PD 50 (Cavia porcellus [5]): 0.18 mg/kg; ED50 [8]: 5.37 mg/kg
48 | FC(F)(F)c1cccc(CCN2CCC(Nc3nc4ccccc4n3Cc3ccccc3)CC2)c1 | 2.5 | – | –
49 | Clc1ccc(CCN2CCC(Nc3nc4ccccc4n3Cc3ccccc3)CC2)cc1 | 2.5 | – | –
50 | c1ccc(Cn2c(NC3CCN(CCCOc4ccccc4)CC3)nc3ccccc32)cc1 | 0.63 | 0.63 | –
51 | CCn1c(N(C)C2CCN(CCc3ccccc3)CC2)nc2ccccc21 | 0.63 | > 2.5 | –
52 | N#CC1(c2ccccc2)CCC(N2CCC(Nc3nc4ccccc4n3Cc3ccccc3)CC2)CC1 (stereo not drawn) | 2.5 | – | –
53 | CN(c1nc2ccccc2n1Cc1ccccc1)C1CCN(CCc2ccccc2)CC1 | 2.5 | – | –
54 | Clc1ccc(Cn2c(NC3CCN(CCc4ccccc4)CC3)nc3ccccc32)cc1 | 2.5 | – | –
